Measured values: ChEMBL document CHEMBL1151850, “Triterpenoid saponins from Dianthus versicolor” (J Nat Prod, 2009)
pIC50: −log10 of the molar value.

Columns and labels:
[1] = Cytotoxicity against human EVC304 cells after 24 hrs by MTT assay; format: cell-based; details: EVC304, 24 h
How it was run: (§1)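 Cells kept at 37 °C, 5% CO2 in RPMI-1640 with 10% fetal calf serum, subcultured twice weekly. Plated at 10^4 cells/well and allowed to adhere 24 h. Serial dilutions added from DMSO stock diluted in RPMI-1640, final DMSO below 1%, triplicate wells. After 24 h, MTT added for 4 h. Formazan dissolved in DMSO, absorbance read at 570 nm.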

[2] = Cytotoxicity against human BGC803 cells after 24 hrs by MTT assay; format: functional, cell-based; details: BGC803, 24 h; how it was run: as §1
MCF7 = test: Cytotoxicity against human MCF7 cells after 24 hrs by MTT assay; format: functional, cell-based; details: MCF7, 24 h
How it was run: (§2)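 Grown in DMEM with 10% fetal calf serum, 2 mM L-glutamine and penicillin/streptomycin at 37 °C, 5% CO2. 10^4 cells/well adhered 24 h before serial dilutions were added (DMSO stock diluted in medium, final DMSO <1%), in parallel triplicate wells. After 24 h exposure, MTT added for 4 h. Formazan dissolved in DMSO; viability read as absorbance at 570 nm.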

HepG2 = test: Cytotoxicity against human HepG2 cells after 24 hrs by MTT assay; format: functional, cell-based; details: HepG2, 24 h; how it was run: as §2
HFL1 = test: Cytotoxicity against human HFL1 cells after 24 hrs by MTT assay; format: cell-based; details: HFL1, 24 h; how it was run: as §2

Q: With `CC1(C)CC[C@]2(C(=O)O[C@@H]3O[C@H](CO[C@@H]4O[C@H](COC(=O)C[C@@](C)(O)CC(=O)O)[C@@H](O)[C@H](O)[C@H]4O[C@@H]4O[C@H](CO)[C@@H](O)[C@H](O)[C@H]4O)[C@@H](O)[C@H](O)[C@H]3O)[C@H](O)C[C@]3(C)C(=CC[C@@H]4[C@@]5(C)CC[C@H](O)[C@@](C)(C(=O)O[C@@H]6O[C@H](CO)[C@@H](O)[C@H](O)[C@H]6O)[C@@H]5CC[C@]43C)[C@@H]2C1` [DIANVERSICOSIDE A] as the compound, how does the pIC50 [1] read?
A: Its pIC50 is 5.08.

Q: And the pIC50 [2]?
A: The pIC50 was 5.21.

Q: What about the pIC50 (MCF7) of the same compound?
A: Its pIC50 is less than 5.00.

Q: And the pIC50 (HepG2)?
A: The pIC50 was less than 5.00.

Q: What about the pIC50 (HFL1) of the same compound?
A: The pIC50 was 5.55.

Q: With `CC1(C)CC[C@]2(C(=O)O[C@@H]3O[C@H](CO[C@@H]4O[C@H](COC(=O)C[C@@](C)(O)CC(=O)O)[C@@H](O)[C@H](O)[C@H]4O[C@@H]4O[C@H](CO)[C@@H](O)[C@H](O)[C@H]4O)[C@@H](O)[C@H](O[C@@H]4O[C@H](CO)[C@@H](O)[C@H](O)[C@H]4O)[C@H]3O)[C@H](O)C[C@]3(C)C(=CC[C@@H]4[C@@]5(C)CC[C@H](O)[C@@](C)(C(=O)O)[C@@H]5CC[C@]43C)[C@@H]2C1` [DIANVERSICOSIDE B] as the compound, how does the pIC50 [1] read?
A: Its pIC50 is 5.11.

Q: And the pIC50 [2]?
A: The pIC50 was 5.24.

Q: What about the pIC50 (MCF7) of the same compound?
A: The pIC50 was less than 5.00.

Q: And the pIC50 (HepG2)?
A: Its pIC50 is less than 5.00.

Q: And the pIC50 (HFL1)?
A: Its pIC50 is 5.51.

Q: With `CC1(C)CC[C@]2(C(=O)O[C@@H]3O[C@H](CO[C@@H]4O[C@H](COC(=O)C[C@@](C)(O)CC(=O)O)[C@@H](O)[C@H](O)[C@H]4O[C@@H]4O[C@H](CO)[C@@H](O)[C@H](O)[C@H]4O)[C@@H](O)[C@H](O[C@@H]4O[C@H](CO)[C@@H](O)[C@H](O)[C@H]4O)[C@H]3O)CC[C@]3(C)C(=CC[C@@H]4[C@@]5(C)CC[C@H](O)[C@@](C)(C(=O)O)[C@@H]5CC[C@]43C)[C@@H]2C1` [DIANVERSICOSIDE D] as the compound, how does the pIC50 [1] read?
A: Its pIC50 is 5.41.

Q: And the pIC50 [2]?
A: Its pIC50 is 5.54.

Q: And the pIC50 (MCF7)?
A: The pIC50 was less than 5.00.

Q: What about the pIC50 (HepG2) of the same compound?
A: Its pIC50 is less than 5.00.

Q: And the pIC50 (HFL1)?
A: Its pIC50 is 5.47.

Q: What does the source list for `CC1(C)CC[C@]2(C(=O)O[C@@H]3O[C@H](CO[C@@H]4O[C@H](CO)[C@@H](O)[C@H](O)[C@H]4O[C@@H]4O[C@H](CO)[C@@H](O)[C@H](O)[C@H]4O)[C@@H](O)[C@H](O[C@@H]4O[C@H](CO)[C@@H](O)[C@H](O)[C@H]4O)[C@H]3O)[C@H](O)C[C@]3(C)C(=CC[C@@H]4[C@@]5(C)CC[C@H](O)[C@@](C)(C(=O)O[C@@H]6O[C@H](CO)[C@@H](O)[C@H](O)[C@H]6O)[C@@H]5CC[C@]43C)[C@@H]2C1` [DIANVERSICOSIDE E]?
A: pIC50 [1]: 5.04; pIC50 [2]: 5.13; pIC50 (MCF7): < 5.00; pIC50 (HepG2): < 5.00; pIC50 (HFL1): 5.46

Q: With `CC1(C)CC[C@]2(C(=O)O[C@@H]3O[C@H](CO[C@@H]4O[C@H](CO)[C@@H](O)[C@H](O)[C@H]4O[C@@H]4O[C@H](CO)[C@@H](O)[C@H](O)[C@H]4O)[C@@H](O)[C@H](O)[C@H]3O)[C@H](O)C[C@]3(C)C(=CC[C@@H]4[C@@]5(C)CC[C@H](O)[C@@](C)(C(=O)O[C@@H]6O[C@H](CO)[C@@H](O)[C@H](O)[C@H]6O)[C@@H]5CC[C@]43C)[C@@H]2C1` [DIANVERSICOSIDE F] as the compound, how does the pIC50 [1] read?
A: The pIC50 was 5.02.

Q: And the pIC50 [2]?
A: Its pIC50 is 5.01.

Q: And the pIC50 (MCF7)?
A: Its pIC50 is less than 5.00.

Q: And the pIC50 (HepG2)?
A: Its pIC50 is less than 5.00.

Q: What about the pIC50 (HFL1) of the same compound?
A: Its pIC50 is 5.36.

Q: With `CC1(C)CC[C@]2(C(=O)O[C@@H]3O[C@H](CO[C@@H]4O[C@H](CO)[C@@H](O)[C@H](O)[C@H]4O[C@@H]4O[C@H](CO)[C@@H](O)[C@H](O)[C@H]4O)[C@@H](O)[C@H](O[C@@H]4O[C@H](CO)[C@@H](O)[C@H](O)[C@H]4O)[C@H]3O)CC[C@]3(C)C(=CC[C@@H]4[C@@]5(C)CC[C@H](O[C@@H]6OC[C@H](O)[C@H](O)[C@H]6O)[C@@](C)(C(=O)O)[C@@H]5CC[C@]43C)[C@@H]2C1` [DIANVERSICOSIDE G] as the compound, how does the pIC50 [1] read?
A: The pIC50 was 5.21.

Q: What about the pIC50 [2] of the same compound?
A: Its pIC50 is 5.17.

Q: What about the pIC50 (MCF7) of the same compound?
A: Its pIC50 is less than 5.00.

Q: And the pIC50 (HepG2)?
A: Its pIC50 is less than 5.00.

Q: And the pIC50 (HFL1)?
A: Its pIC50 is 5.48.

Q: With `CC1(C)CC[C@]2(C(=O)O[C@@H]3O[C@H](CO[C@@H]4O[C@H](CO)[C@@H](O)[C@H](O)[C@H]4O[C@@H]4O[C@H](CO)[C@@H](O)[C@H](O)[C@H]4O)[C@@H](O)[C@H](O[C@@H]4O[C@H](CO)[C@@H](O)[C@H](O)[C@H]4O)[C@H]3O)CC[C@]3(C)C(=CC[C@@H]4[C@@]5(C)CC[C@H](O)[C@@](C)(C(=O)O)[C@@H]5CC[C@]43C)[C@@H]2C1` [VACCAROID A] as the compound, how does the pIC50 [1] read?
A: The pIC50 was 5.39.

Q: What about the pIC50 [2] of the same compound?
A: The pIC50 was 5.28.

Q: What about the pIC50 (MCF7) of the same compound?
A: Its pIC50 is less than 5.00.

Q: And the pIC50 (HepG2)?
A: Its pIC50 is less than 5.00.

Q: What about the pIC50 (HFL1) of the same compound?
A: Its pIC50 is 5.11.

Q: With `CC1(C)CC[C@]2(C(=O)O)CC[C@]3(C)C(=CC[C@@H]4[C@@]5(C)CC[C@H](O)[C@@](C)(C(=O)O[C@@H]6O[C@H](CO[C@@H]7O[C@H](CO)[C@@H](O)[C@H](O)[C@H]7O[C@@H]7O[C@H](CO)[C@@H](O)[C@H](O)[C@H]7O)[C@@H](O)[C@H](O[C@@H]7O[C@H](CO)[C@@H](O)[C@H](O)[C@H]7O)[C@H]6O)[C@@H]5CC[C@]43C)[C@@H]2C1` [VACCAROID C] as the compound, how does the pIC50 [1] read?
A: The pIC50 was 5.06.

Q: What about the pIC50 [2] of the same compound?
A: Its pIC50 is 5.03.

Q: What about the pIC50 (MCF7) of the same compound?
A: Its pIC50 is less than 5.00.

Q: What about the pIC50 (HepG2) of the same compound?
A: The pIC50 was less than 5.00.

Q: And the pIC50 (HFL1)?
A: Its pIC50 is 5.42.
